Results as given in ChEMBL document CHEMBL4689842, “EUbOPEN Chemogenomics Library wave 1” (2021).

How the values were obtained:
Type in all cases: toxicity, cell-based
[1] = test system: HEK-293T; assay: Incucyte cell viability with HEK293T; conditions: human, 10 µM, compound concentration 10 uM; further: filed as whole numbers so only -1 and 0 and 1 occur
[2] = test system: U2OS; assay: Incucyte cell viability with U2OS; conditions: human, 10 µM, compound concentration 10 uM; further: filed as whole numbers so only -1 and 0 and 1 occur
[3] = test system: U2OS; assay: Multiplex assay against U2OS; conditions: human
Outline: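 Four dyes were applied at seeding to live cells: Hoechst33342, BioTracker Green Microtubule Cytoskeleton Dye, MitoTracker Red and Annexin V Alexa Fluor 680. Imaging after compound addition used a CQ1 microscope at 37°C and 5% CO2. CellPathfinder machine-learning gating then sorted cells into Hoechst high-intensity objects or normal cells, normal cells into healthy, pyknosed or fragmented nuclei, and pyknosed cells into mitotic or apoptotic, with tubulin, mitochondrial-mass and membrane-permeability phenotypes given as per cents of healthy-nucleus cells.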

[4] = 6 h, replicate number 1, timepoint 6 hours
[5] = 12 h, replicate number 1, timepoint 12 hours
[6] = 18 h, replicate number 1, timepoint 18 hours
[7] = 24 h, replicate number 1, timepoint 24 hours
[8] = 12 h, 1 µM, compound concentration 1 uM, replicate 1
[9] = 12 h, 1 µM, compound concentration 1 uM, replicate 2
[10] = 12 h, 10 µM, compound concentration 10 uM, replicate 1
[11] = 12 h, 10 µM, compound concentration 10 uM, replicate 2
[12] = 24 h, 1 µM, compound concentration 1 uM, replicate 1
[13] = 24 h, 1 µM, compound concentration 1 uM, replicate 2
[14] = 24 h, 10 µM, compound concentration 10 uM, replicate 1
[15] = 24 h, 10 µM, compound concentration 10 uM, replicate 2

COc1cc2c(Nc3ccc(NC(=O)c4ccccc4)cc3)ncnc2cc1OCCCN1CCOCC1
Growth Rate [1, 4]: 0
Growth Rate [1, 5]: 0
Growth Rate [1, 6]: 0
Growth Rate [1, 7]: 0
Growth Rate ([2]; 0 h, replicate number 1, timepoint 0 hours): 1
Growth Rate [2, 4]: 1
Growth Rate [2, 5]: 0
Growth Rate [2, 6]: 0
Growth Rate ([2]; 18 h, replicate number 2, timepoint 18 hours): 1
Growth Rate [2, 7]: 0
Growth Rate ([2]; 24 h, replicate number 2, timepoint 24 hours): 1
Population Apoptotic (%) [3, 8]: 18%
Population Fragmented Nuclei (%) [3, 8]: 8%
Population Healthy Nuclei (%) [3, 8]: 77%
Population Hoechst High Intensity Objects (%) [3, 8]: 1%
Population Membrane Permeable-Phenotype (%) [3, 8]: 63%
Population Mitochondria Different-Phenotype (%) [3, 8]: 24%
Population Mitotic Cells (%) [3, 8]: 81%
Population Normal (%) [3, 8]: 98%
Population Pyknosed Nuclei (%) [3, 8]: 13%
Population Tubulin-Different-Phenotype (%) [3, 8]: 99%
Total Cell Count [3, 8]: 121
Population Apoptotic (%) [3, 9]: 0%
Population Fragmented Nuclei (%) [3, 9]: 20%
Population Healthy Nuclei (%) [3, 9]: 74%
Population Hoechst High Intensity Objects (%) [3, 9]: 12%
Population Membrane Permeable-Phenotype (%) [3, 9]: 67%
Population Mitochondria Different-Phenotype (%) [3, 9]: 14%
Population Mitotic Cells (%) [3, 9]: 100%
Population Normal (%) [3, 9]: 87%
Population Pyknosed Nuclei (%) [3, 9]: 5%
Population Tubulin-Different-Phenotype (%) [3, 9]: 92%
Total Cell Count [3, 9]: 97
Population Apoptotic (%) [3, 10]: 44%
Population Fragmented Nuclei (%) [3, 10]: 5%
Population Healthy Nuclei (%) [3, 10]: 86%
Population Hoechst High Intensity Objects (%) [3, 10]: 3%
Population Membrane Permeable-Phenotype (%) [3, 10]: 10%
Population Mitochondria Different-Phenotype (%) [3, 10]: 24%
Population Mitotic Cells (%) [3, 10]: 55%
Population Normal (%) [3, 10]: 96%
Population Pyknosed Nuclei (%) [3, 10]: 7%
Total Cell Count [3, 10]: 215
Population Apoptotic (%) [3, 11]: 0%
Population Fragmented Nuclei (%) [3, 11]: 10%
Population Healthy Nuclei (%) [3, 11]: 87%
Population Hoechst High Intensity Objects (%) [3, 11]: 11%
Population Membrane Permeable-Phenotype (%) [3, 11]: 13%
Population Mitochondria Different-Phenotype (%) [3, 11]: 38%
Population Mitotic Cells (%) [3, 11]: 100%
Population Normal (%) [3, 11]: 88%
Population Pyknosed Nuclei (%) [3, 11]: 2%
Population Tubulin-Different-Phenotype (%) [3, 11]: 14%
Total Cell Count [3, 11]: 115
Population Apoptotic (%) [3, 12]: 19%
Population Fragmented Nuclei (%) [3, 12]: 16%
Population Healthy Nuclei (%) [3, 12]: 63%
Population Hoechst High Intensity Objects (%) [3, 12]: 2%
Population Membrane Permeable-Phenotype (%) [3, 12]: 48%
Population Mitochondria Different-Phenotype (%) [3, 12]: 39%
Population Mitotic Cells (%) [3, 12]: 80%
Population Normal (%) [3, 12]: 97%
Population Pyknosed Nuclei (%) [3, 12]: 19%
Population Tubulin-Different-Phenotype (%) [3, 12]: 98%
Total Cell Count [3, 12]: 129
Population Apoptotic (%) [3, 13]: 26%
Population Fragmented Nuclei (%) [3, 13]: 24%
Population Healthy Nuclei (%) [3, 13]: 61%
Population Hoechst High Intensity Objects (%) [3, 13]: 7%
Population Membrane Permeable-Phenotype (%) [3, 13]: 44%
Population Mitochondria Different-Phenotype (%) [3, 13]: 43%
Population Mitotic Cells (%) [3, 13]: 73%
Population Normal (%) [3, 13]: 92%
Population Pyknosed Nuclei (%) [3, 13]: 14%
Population Tubulin-Different-Phenotype (%) [3, 13]: 95%
Total Cell Count [3, 13]: 108
Population Apoptotic (%) [3, 14]: 18%
Population Fragmented Nuclei (%) [3, 14]: 7%
Population Healthy Nuclei (%) [3, 14]: 83%
Population Hoechst High Intensity Objects (%) [3, 14]: 8%
Population Membrane Permeable-Phenotype (%) [3, 14]: 13%
Population Mitochondria Different-Phenotype (%) [3, 14]: 37%
Population Mitotic Cells (%) [3, 14]: 81%
Population Normal (%) [3, 14]: 91%
Population Pyknosed Nuclei (%) [3, 14]: 9%
Population Tubulin-Different-Phenotype (%) [3, 14]: 18%
Total Cell Count [3, 14]: 237
Population Apoptotic (%) [3, 15]: 25%
Population Fragmented Nuclei (%) [3, 15]: 14%
Population Healthy Nuclei (%) [3, 15]: 77%
Population Hoechst High Intensity Objects (%) [3, 15]: 10%
Population Membrane Permeable-Phenotype (%) [3, 15]: 14%
Population Mitochondria Different-Phenotype (%) [3, 15]: 25%
Population Mitotic Cells (%) [3, 15]: 75%
Population Normal (%) [3, 15]: 89%
Population Pyknosed Nuclei (%) [3, 15]: 8%
Population Tubulin-Different-Phenotype (%) [3, 15]: 22%
Total Cell Count [3, 15]: 115
